ChEMBL document CHEMBL2177094, “Structure dependence of long-chain [18F]fluorothia fatty acids as myocardial fatty acid oxidation probes” (J Med Chem, 2012)

How the values were obtained:
[1] = tested on: Muscle tissue; test: Biodistribution in overnight fasted Sprague-Dawley rat muscle pellet fraction at 0.7 to 1.4 MBq, iv preincubated with POCA for 2 hrs before compound administration measured at 120 mins post treatment by Folch-type extraction method; assay type: ADME, organism-based; details: in vivo
In short: (§1)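 Female Sprague-Dawley rats, fasted overnight, under isoflurane (3.5% induction, 1.5% maintenance). [18F] tracer in 0.5–1.0% BSA/saline was given by tail vein. POCA group: 30 mg/kg i.p. 120 min before tracer. About 0.5 g tissue was homogenized and sonicated in chloroform/methanol (2:1) at 0 °C, then 40% urea and 5% H2SO4 were added and spun 10 min at 1,800 g. Aqueous, organic and pellet fractions were counted as % of total.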

[2] = tested on: Heart; test: Biodistribution in overnight fasted Sprague-Dawley rat heart organic fraction at 0.7 to 1.4 MBq, iv preincubated with POCA for 2 hrs before compound administration measured at 120 mins post treatment by Folch-type extraction method; assay type: ADME, organism-based; details: in vivo; in short: as §1
[3] = tested on: Heart; test: Biodistribution in overnight fasted Sprague-Dawley rat heart aqueous fraction at 0.7 to 1.4 MBq, iv preincubated with POCA for 2 hrs before compound administration measured at 120 mins post treatment by Folch-type extraction method; assay type: ADME, organism-based; details: in vivo; in short: as §1
[4] = tested on: Muscle tissue; test: Biodistribution in overnight fasted Sprague-Dawley rat muscle organic fraction at 0.7 to 1.4 MBq, iv at 120 mins by Folch-type extraction method; assay type: ADME, organism-based; details: in vivo, 2 h; in short: as §1
[5] = tested on: Liver; test: Biodistribution in overnight fasted Sprague-Dawley rat liver aqueous fraction at 0.7 to 1.4 MBq, iv at 120 mins by Folch-type extraction method; assay type: ADME, organism-based; details: in vivo, 2 h; in short: as §1
[6] = tested on: Heart; test: Biodistribution in overnight fasted Sprague-Dawley rat heart pellet fraction at 0.7 to 1.4 MBq, iv at 120 mins by Folch-type extraction method; assay type: ADME, organism-based; details: in vivo, 2 h; in short: as §1
[7] = tested on: Heart; test: Biodistribution in overnight fasted Sprague-Dawley rat heart organic fraction at 0.7 to 1.4 MBq, iv at 120 mins by Folch-type extraction method; assay type: ADME, organism-based; details: in vivo, 2 h; in short: as §1
[8] = tested on: Heart; test: Biodistribution in overnight fasted Sprague-Dawley rat heart aqueous fraction at 0.7 to 1.4 MBq, iv at 120 mins by Folch-type extraction method; assay type: ADME, organism-based; details: in vivo, 2 h; in short: as §1
[9] = tested on: Muscle tissue; test: Biodistribution in overnight fasted Sprague-Dawley rat muscle pellet fraction at 0.7 to 1.4 MBq, iv preincubated with POCA for 2 hrs before compound administration measured at 30 mins post treatment by Folch-type extraction method; assay type: ADME, organism-based; details: in vivo, 0.5 h; in short: as §1
[10] = tested on: Liver; test: Biodistribution in overnight fasted Sprague-Dawley rat liver pellet fraction at 0.7 to 1.4 MBq, iv preincubated with POCA for 2 hrs before compound administration measured at 30 mins post treatment by Folch-type extraction method; assay type: ADME, organism-based; details: in vivo, 0.5 h; in short: as §1
[11] = tested on: Liver; test: Biodistribution in overnight fasted Sprague-Dawley rat liver organic fraction at 0.7 to 1.4 MBq, iv preincubated with POCA for 2 hrs before compound administration measured at 30 mins post treatment by Folch-type extraction method; assay type: ADME, organism-based; details: in vivo, 0.5 h; in short: as §1
[12] = tested on: Heart; test: Biodistribution in overnight fasted Sprague-Dawley rat heart organic fraction at 0.7 to 1.4 MBq, iv preincubated with POCA for 2 hrs before compound administration measured at 30 mins post treatment by Folch-type extraction method; assay type: ADME, organism-based; details: in vivo, 0.5 h; in short: as §1
[13] = tested on: Heart; test: Biodistribution in overnight fasted Sprague-Dawley rat heart aqueous fraction at 0.7 to 1.4 MBq, iv preincubated with POCA for 2 hrs before compound administration measured at 30 mins post treatment by Folch-type extraction method; assay type: ADME, organism-based; details: in vivo, 0.5 h; in short: as §1
[14] = tested on: Liver; test: Biodistribution in overnight fasted Sprague-Dawley rat liver pellet fraction at 0.7 to 1.4 MBq, iv at 30 mins by Folch-type extraction method; assay type: ADME, organism-based; details: in vivo, 0.5 h; in short: as §1
[15] = tested on: Liver; test: Biodistribution in overnight fasted Sprague-Dawley rat liver organic fraction at 0.7 to 1.4 MBq, iv at 30 mins by Folch-type extraction method; assay type: ADME, organism-based; details: in vivo, 0.5 h; in short: as §1
[16] = tested on: Heart; test: Biodistribution in overnight fasted Sprague-Dawley rat heart pellet fraction at 0.7 to 1.4 MBq, iv at 30 mins by Folch-type extraction method; assay type: ADME, organism-based; details: in vivo, 0.5 h; in short: as §1
[17] = tested on: Muscle tissue; test: Drug uptake in overnight fasted Sprague-Dawley rat muscle at 0.7 to 1.4 MBq, iv preincubated with POCA for 2 hrs before compound administration measured at 120 mins post treatment; assay type: ADME, organism-based; details: in vivo
In short: (§2)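 Female rats fasted overnight, under isoflurane (3.5% induction, 1.5% maintenance). 18F-labelled tracer formulated in 0.5–1.0% BSA/saline, injected via tail vein. Tissues harvested at 30 or 120 min, weighed, gamma-counted, decay-corrected. Uptake expressed as % dose kg/g, i.e. tissue CPM × body wt (kg) × 100 / (tissue wt (g) × dose CPM). POCA groups received 30 mg/kg i.p. 2 h before tracer. n = 5–6.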

[18] = tested on: Brain; test: Drug uptake in overnight fasted Sprague-Dawley rat brain at 0.7 to 1.4 MBq, iv preincubated with POCA for 2 hrs before compound administration measured at 120 mins post treatment; assay type: ADME, organism-based; details: in vivo
In short: (§3)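 Overnight-fasted female Sprague-Dawley rats under isoflurane received the [18F] tracer in 0.5–1.0% BSA/saline by tail vein. POCA group: 30 mg/kg i.p. 2 h before tracer. Tissues were excised at 30 or 120 min, weighed and gamma-counted with decay correction. Uptake = % dose kg/g, i.e. CPM tissue × body wt (kg) × 100 / (tissue wt (g) × CPM dose). n = 5–6.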

[19] = tested on: Lung; test: Drug uptake in overnight fasted Sprague-Dawley rat lung at 0.7 to 1.4 MBq, iv preincubated with POCA for 2 hrs before compound administration measured at 120 mins post treatment; assay type: ADME, organism-based; details: in vivo; in short: as §2
[20] = tested on: Heart; test: Drug uptake in overnight fasted Sprague-Dawley rat heart at 0.7 to 1.4 MBq, iv preincubated with POCA for 2 hrs before compound administration measured at 120 mins post treatment; assay type: ADME, organism-based; details: in vivo; in short: as §2
[21] = tested on: Muscle tissue; test: Drug uptake in overnight fasted Sprague-Dawley rat muscle at 0.7 to 1.4 MBq, iv at 120 mins; assay type: ADME, organism-based; details: in vivo, 2 h; in short: as §2
[22] = tested on: Bone; test: Drug uptake in overnight fasted Sprague-Dawley rat bone at 0.7 to 1.4 MBq, iv at 120 mins; assay type: ADME, organism-based, Bone element; details: in vivo, 2 h; in short: as §3
[23] = tested on: Liver; test: Drug uptake in overnight fasted Sprague-Dawley rat liver at 0.7 to 1.4 MBq, iv at 120 mins; assay type: ADME, organism-based; details: in vivo, 2 h; in short: as §2
[24] = tested on: Heart; test: Drug uptake in overnight fasted Sprague-Dawley rat heart at 0.7 to 1.4 MBq, iv at 120 mins; assay type: ADME, organism-based; details: in vivo, 2 h; in short: as §3
[25] = tested on: Kidney; test: Drug uptake in overnight fasted Sprague-Dawley rat kidney at 0.7 to 1.4 MBq, iv preincubated with POCA for 2 hrs before compound administration measured at 30 mins post treatment; assay type: ADME, organism-based; details: in vivo, 0.5 h; in short: as §2
[26] = tested on: Lung; test: Drug uptake in overnight fasted Sprague-Dawley rat lung at 0.7 to 1.4 MBq, iv preincubated with POCA for 2 hrs before compound administration measured at 30 mins post treatment; assay type: ADME, organism-based; details: in vivo, 0.5 h; in short: as §2
[27] = tested on: Muscle tissue; test: Drug uptake in overnight fasted Sprague-Dawley rat muscle at 0.7 to 1.4 MBq, iv at 30 mins; assay type: ADME, organism-based; details: in vivo, 0.5 h; in short: as §2
[28] = tested on: Brain; test: Drug uptake in overnight fasted Sprague-Dawley rat brain at 0.7 to 1.4 MBq, iv at 30 mins; assay type: ADME, organism-based; details: in vivo, 0.5 h; in short: as §3
[29] = tested on: Liver; test: Drug uptake in overnight fasted Sprague-Dawley rat liver at 0.7 to 1.4 MBq, iv at 30 mins; assay type: ADME, organism-based; details: in vivo, 0.5 h; in short: as §2
[30] = tested on: Lung; test: Drug uptake in overnight fasted Sprague-Dawley rat lung at 0.7 to 1.4 MBq, iv at 30 mins; assay type: ADME, organism-based; details: in vivo, 0.5 h; in short: as §2
[31] = tested on: Blood; test: Drug uptake in overnight fasted Sprague-Dawley rat blood at 0.7 to 1.4 MBq, iv at 30 mins; assay type: ADME, organism-based; details: in vivo, 0.5 h; in short: as §3

SMILES: O=C(O)CCSCCCCCCCCCCCC[18F]
- Drug uptake [1]: 32.69%
- Drug uptake [2]: 67.98%
- Drug uptake [3]: 7.53%
- Drug uptake [4]: 34%
- Drug uptake [5]: 5.32%
- Drug uptake [6]: 76.93%
- Drug uptake [7]: 18.88%
- Drug uptake [8]: 4.17%
- Drug uptake [9]: 32.63%
- Drug uptake [10]: 38.07%
- Drug uptake [11]: 41.68%
- Drug uptake [12]: 51.9%
- Drug uptake [13]: 15.28%
- Drug uptake [14]: 38.21%
- Drug uptake [15]: 48.25%
- Drug uptake [16]: 58.8%
- Drug uptake [17]: 0.0298 %IDKg/g
- Drug uptake [18]: 0.0578 %IDKg/g
- Drug uptake [19]: 0.0472 %IDKg/g
- Drug uptake [20]: 0.1042 %IDKg/g
- Drug uptake [21]: 0.0109 %IDKg/g
- Drug uptake [22]: 0.3143 %IDKg/g
- Drug uptake [23]: 0.47 %IDKg/g
- Drug uptake [24]: 0.1069 %IDKg/g
- Drug uptake [25]: 0.2477 %IDKg/g
- Drug uptake [26]: 0.0676 %IDKg/g
- Drug uptake [27]: 0.031 %IDKg/g
- Drug uptake [28]: 0.067 %IDKg/g
- Drug uptake [29]: 0.899 %IDKg/g
- Drug uptake [30]: 0.099 %IDKg/g
- Drug uptake [31]: 0.07 %IDKg/g
